Results from ChEMBL document CHEMBL1143410, “Antiviral and anti-inflammatory effects of rosmarinic acid in an experimental murine model of Japanese encephalitis” (Antimicrob Agents Chemother, 2007).
Active and inactive are the calls of the source. The calls are words filed in the database; no cut-off is given here.

How the values were obtained:
[1] = tested on: Japanese encephalitis virus; experiment: Antiviral activity against Japanese encephalitis virus GP78 infected BALB/c mouse assessed as reduction in mortality rate at 25 mg/kg, ip twice daily administered 1 day post viral-challenge; type: functional; design: scale not given: the % may be the effect or the level left; conditions: route intraperitoneal
Outline: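 Survival was followed in infected BALB/c mice (4–5 weeks, either sex; 15 per group). Animals received RA in PBS at 25 mg/kg i.p. twice daily, from day 1 post-infection until the first untreated infected animal died. Symptoms (limb paralysis, tremor, piloerection, stiffening) were recorded alongside deaths.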

[2] = tested on: Mus musculus; experiment: Toxicity in BALB/c mouse assessed as behavioral activity at 25 mg/kg, ip twice daily; type: organism-based; design: dose 25 mg/kg, route intraperitoneal; conditions: in vivo
Outline: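 Uninfected BALB/c mice (4–5 weeks, either sex; 15 per group) received RA alone, dissolved in PBS, at 25 mg/kg i.p. twice daily. Behavior was observed and compared with a PBS-injected control group.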

[3] = tested on: Japanese encephalitis virus; experiment: Antiviral activity against Japanese encephalitis virus GP78 infected BALB/c mouse assessed as reduction of activated microglia in mouse brain at 25 mg/kg, ip twice daily; type: functional, organism-based; design: dose 25 mg/kg
Outline: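 RA was given at 25 mg/kg i.p. twice daily to infected BALB/c mice. Mice were perfused with PBS containing 7 U/ml heparin, then with 2.5% paraformaldehyde. Cryostat brain sections were stained for Iba-1, and star-shaped activated microglia were counted.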

[4] = tested on: Japanese encephalitis virus; experiment: Antiviral activity against Japanese encephalitis virus GP78 infected BALB/c mouse assessed as inhibition of viral proteins in mouse brain at 25 mg/kg, ip twice daily after 8 to 9 days by immunoblot; type: functional, organism-based; design: dose 25 mg/kg
[5] = tested on: Japanese encephalitis virus; experiment: Antiviral activity against Japanese encephalitis virus GP78 infected BALB/c mouse assessed as inhibition of viral mRNA transcript in mouse brain at 25 mg/kg, ip twice daily after 8 to 9 days; type: functional, organism-based; design: dose 25 mg/kg
[6] = tested on: Mus musculus; experiment: Antiinflammatory activity in Japanese encephalitis virus GP78 infected BALB/c mouse assessed as decrease in virus-induced IL12 levels at 25 mg/kg, ip twice daily after 8 to 9 days relative to control; type: functional; conditions: route intraperitoneal
Outline: (§1)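 BALB/c mice (4–5 weeks, either sex; 15 per group) were dosed with RA in PBS at 25 mg/kg i.p. twice daily, from day 1 after infection until the first untreated infected mouse died. IL-12, TNF-α, IFN-γ, MCP-1 and IL-6 in brain tissue lysates were quantified with a mouse cytometric bead array. Statistics used one-way ANOVA with Bonferroni post hoc comparisons.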

[7] = tested on: Mus musculus; experiment: Antiinflammatory activity in Japanese encephalitis virus GP78 infected BALB/c mouse assessed as decrease in virus-induced TNFalpha levels at 25 mg/kg, ip twice daily after 8 to 9 days relative to control; type: functional; conditions: route intraperitoneal; outline: as §1
[8] = tested on: Mus musculus; experiment: Antiinflammatory activity in Japanese encephalitis virus GP78 infected BALB/c mouse assessed as decrease in virus-induced IFN-gamma levels at 25 mg/kg, ip twice daily after 8 to 9 days relative to control; type: functional; conditions: route intraperitoneal; outline: as §1
[9] = tested on: Mus musculus; experiment: Antiinflammatory activity in Japanese encephalitis virus GP78 infected BALB/c mouse assessed as decrease in virus-induced MCP1 levels at 25 mg/kg, ip twice daily after 8 to 9 days relative to control; type: functional; conditions: route intraperitoneal; outline: as §1
[10] = tested on: Mus musculus; experiment: Antiinflammatory activity in Japanese encephalitis virus GP78 infected BALB/c mouse assessed as decrease in virus-induced IL6 levels at 25 mg/kg, ip twice daily after 8 to 9 days relative to control; type: functional; conditions: route intraperitoneal; outline: as §1
[11] = tested on: Mus musculus; experiment: Antiinflammatory activity in Japanese encephalitis virus GP78 infected BALB/c mouse assessed as increase in IkappaB-alpha levels at 25 mg/kg, ip twice daily after 8 to 9 days relative to control; type: functional, organism-based; design: dose 25 mg/kg
Outline: (§2)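 BALB/c mice (4–5 weeks, either sex; 15 per group) received RA dissolved in PBS at 25 mg/kg i.p. twice daily. Dosing began one day after infection and continued until the first untreated infected mouse died. Brain protein (10 μg) was Western blotted with pNF-κB, IκB-α and Cox-2 antibodies (1:1,000), using β-tubulin as loading reference and HRP chemiluminescence detection. Groups were compared by one-way ANOVA with Bonferroni post hoc tests.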

[12] = tested on: Mus musculus; experiment: Antiinflammatory activity in Japanese encephalitis virus GP78 infected BALB/c mouse assessed as decrease in phosphorylated NF-kappaB levels at 25 mg/kg, ip twice daily after 8 to 9 days relative to control; type: functional, organism-based; design: dose 25 mg/kg; outline: as §2
[13] = tested on: Mus musculus; experiment: Antiinflammatory activity in Japanese encephalitis virus GP78 infected BALB/c mouse assessed as decrease in Cox2 levels at 25 mg/kg, ip twice daily after 8 to 9 days relative to control; type: functional, organism-based; design: dose 25 mg/kg; outline: as §2
[14] = tested on: BV-2; experiment: Antiinflammatory activity in Japanese encephalitis virus GP78 infected mouse BV2 cells assessed as decrease in virus-induced IL12 levels at 25 uM after 18 hrs by Western blot relative to control; type: functional
[15] = tested on: BV-2; experiment: Antiinflammatory activity in Japanese encephalitis virus GP78 infected mouse BV2 cells assessed as decrease in virus-induced TNFalpha levels at 25 uM after 18 hrs by Western blot relative to control; type: functional
[16] = tested on: BV-2; experiment: Antiinflammatory activity in Japanese encephalitis virus GP78 infected mouse BV2 cells assessed as decrease in virus-induced IFN-gamma levels at 25 uM after 18 hrs by Western blot relative to control; type: functional
[17] = tested on: BV-2; experiment: Antiinflammatory activity in Japanese encephalitis virus GP78 infected mouse BV2 cells assessed as decrease in virus-induced MCP1 levels at 25 uM after 18 hrs by Western blot relative to control; type: functional
[18] = tested on: BV-2; experiment: Antiinflammatory activity in Japanese encephalitis virus GP78 infected mouse BV2 cells assessed as decrease in virus-induced IL6 levels at 25 uM after 18 hrs by Western blot relative to control; type: functional

`O=C(/C=C/c1ccc(O)c(O)c1)O[C@H](Cc1ccc(O)c(O)c1)C(=O)O` [ROSMARINIC ACID] was tested, and the Activity [1] was 20%, the Activity [2] was “Non-toxic” and the Activity [3] was “Active”. For the same molecule, the Activity [4] was “Active”, the Activity [5] was “Active” and the “fold change (FC)” value [6] was 5. For the same molecule, the “fold change (FC)” value [7] was 18, the “fold change (FC)” value [8] was 6 and the “fold change (FC)” value [9] was 100. For the same molecule, the “fold change (FC)” value [10] was 9, the Activity [11] was “Active” and the Activity [12] was “Active”. For the same molecule, the Activity [13] was “Active”, the “fold change (FC)” value [14] was 13 and the “fold change (FC)” value [15] was 14. For the same molecule, the “fold change (FC)” value [16] was 12, the “fold change (FC)” value [17] was 25 and the “fold change (FC)” value [18] was 12.5.
